Publication PMC7132385 (Antiviral Research, 2007)
In brackets after ≈: the same amount, converted by molar mass. Like-named read-outs stand apart in the source and are kept apart here.

B1: cyanovirin-N (protein, UniProt P81180 1-101, looked up)
Cyanovirin-N: LGKFSQTCYNSAIQGSVLTSTCERTNGGYNTSSIDLNSVIENVDGSLKWQPSNFIETCRNTQLAGSSELAAECKTRAQQFVSTKINLDDHIANIDGTLKYE
B2: Urtica dioica agglutinin (protein, UniProt P11218 24-372, looked up)
Lectin/endochitinase 1: QRCGSQGGGGTCPALWCCSIWGWCGDSEPYCGRTCENKCWSGERSDHRCGAAVGNPPCGQDRCCSVHGWCGGGNDYCSGSKCQYRCSSSVRGPRVALSGNSTANSIGNVVVTEPLFDQMFSHRKDCPSQGFYSYHSFLVAAESFPAFGTIGDVATRKREVAAFLAHISQATSGERSDVENPHAWGLCHINTTTVTENDFCTSSDWPCAAGKKYSPRGPIQLTHNFNYGLAGQAIGEDLIQNPDLVEKDPIISFKTALWFWMSQHDNKPSCHDIVLNANSAANRIPNKGVIGNIISRAFGHDDFAVRSSSIGFYKRYCDMLGVSYGHDLKYWFDNTPSSEFQRIQMRVAA

Experiments:
[1] = tested on: FIPV-Δ3abcFL (serotype II); experiment: Immunoperoxidase; format: cell-based, feline coronavirus; conditions: read-out: EC50 (50% inhibition of virus infection), FIPV-Δ3abcFL (serotype II)
Method in brief: (§1)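 FCWF monolayers were given virus (MOI 0.5) that had been preincubated 1 h at 37 °C with test compound, for 1 h after a PBS-DEAE wash, then washed and given compound at the same concentrations. Cells were fixed in 4% formaldehyde for 15 min at 6 h post-infection (16 h for serotype I strain), permeabilised with 70% ethanol, and stained with cat FIP ascitic fluid plus HRP goat anti-cat. EC50 is 50% fewer microscopically counted infected foci than mock-treated cells.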

[2] = Cytotoxicity MTT assay, LR7 cells; format: cell-based, mouse; conditions: mouse
Method in brief: (§2)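 Cells grown in DMEM with 10% FBS and antibiotics were kept with a range of test compound concentrations for 3 days at 37 °C, 5% CO2. MTT was added to 0.5 mg/ml final for 2 h at 37 °C. Medium was removed and cells were lysed in DMSO (10 min, room temperature, rocking). OD was read at 570 nm. CC50 is the concentration lowering viability of 50% of cells, ± S.D.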

[3] = Cytotoxicity MTT assay, Ederm cells; format: cell-based, equine; conditions: horse, equine dermis (Ederm) cells
Method in brief: as §2

[4] = Maximum solubility of the compound; format: physicochemical
MHV-EFLM = experiment: Immunoperoxidase; format: cell-based, mouse hepatitis virus; conditions: read-out: EC50 (50% inhibition of virus infection), MHV-EFLM
Method in brief: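 Murine LR7 fibroblasts expressing the MHV receptor were infected at MOI 0.5 with virus preincubated 1 h at 37 °C with test compound. After 1 h the inoculum was removed, cells were washed, and compound was re-added at the same concentrations. At 6 h cells were fixed in 4% formaldehyde and permeabilised with 70% ethanol. Immunoperoxidase staining used rabbit anti-MHV polyclonal plus HRP swine anti-rabbit. EC50 is the concentration lowering light-microscope infected-cell counts by 50% versus mock.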

Equine arteritis virus = experiment: Colorimetric MTT antiviral assay, equine arteritis virus; format: cell-based; conditions: read-out: EC50 (50% inhibition of virus infection), Equine arteritis virus
Method in brief: (§3)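 100 TCID50 of virus was preincubated with graded test compound for 1 h at 37 °C, 5% CO2, added to PBS-DEAE-washed cells for 1 h, then removed, and compound was re-added at the same concentrations in DMEM with 5% FBS. MTT (0.5 mg/ml final) was added for 2 h at day 2 (FCoV 79-1683, FIPV 79-1146) or day 3 (others), then DMSO lysis and OD570. EC50 is 50% protection from CPE.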

IBV Beaudette = experiment: Colorimetric MTT antiviral assay, IBV Beaudette; format: cell-based, infectious bronchitis virus; conditions: read-out: EC50 (50% inhibition of virus infection), IBV Beaudette
Method in brief: as §3

[5] = Cytotoxicity MTT assay, FCWF cells; format: cell-based, feline; conditions: cat, FCWF cells
Method in brief: as §2

[6] = tested on: FIPV Black TN406HP (serotype I); experiment: Immunoperoxidase; format: cell-based, feline coronavirus; conditions: read-out: EC50 (50% inhibition of virus infection), FIPV Black TN406HP (serotype I)
Method in brief: as §1

Berne virus torovirus = experiment: Colorimetric MTT antiviral assay, Berne virus; format: cell-based, equine torovirus; conditions: read-out: EC50 (50% inhibition of virus infection), Berne virus torovirus
Method in brief: as §3

[7] = tested on: FCoV 79-1683 (serotype II); experiment: Immunoperoxidase; format: cell-based, feline coronavirus; conditions: read-out: EC50 (50% inhibition of virus infection), FCoV 79-1683 (serotype II)
Method in brief: as §1

[8] = Cytotoxicity MTT assay, Vero cells; format: cell-based, simian; conditions: monkey (simian), Vero cells
Method in brief: as §2

ST cells = experiment: Cytotoxicity MTT assay, ST cells; format: cell-based, porcine; conditions: read-out: CC50 (50% cytotoxicity), ST, 3 days, ± S.D.
Method in brief: as §2

[9] = tested on: porcine alveolar macrophages (PAMs); experiment: Cytotoxicity by EMA staining, PAMs; format: cell-based; conditions: read-out: CC50 (50% cytotoxicity), PAMs, 24 h, ± S.D.
LR7 cells = experiment: Cytotoxicity MTT assay, LR7 cells; format: cell-based, mouse; conditions: read-out: CC50 (50% cytotoxicity), LR7; MTT assay, 3 days; ± S.D.
Method in brief: as §2

[10] = tested on: equine dermis (Ederm) cells; experiment: Cytotoxicity MTT assay, Ederm cells; format: cell-based; conditions: read-out: CC50 (50% cytotoxicity), Ederm; MTT assay, 3 days; ± S.D.
Method in brief: as §2

[11] = tested on: FCoV 79-1683 (serotype II); experiment: Colorimetric MTT antiviral assay, FCoV 79-1683; format: cell-based, feline coronavirus; conditions: read-out: EC50 (50% inhibition of virus infection), FCoV 79-1683 (serotype II), FCWF cells, 100 TCID50, 2 days, ± S.D.
Method in brief: as §3

[12] = tested on: FIPV 79-1146 (serotype II); experiment: Colorimetric MTT antiviral assay, FIPV 79-1146; format: cell-based, feline coronavirus; conditions: read-out: EC50 (50% inhibition of virus infection), FIPV 79-1146 (serotype II), FCWF cells, 100 TCID50, 2 days, ± S.D.
Method in brief: as §3

[13] = tested on: FIPV Black TN406HP (serotype I); experiment: Colorimetric MTT antiviral assay, FIPV Black TN406HP; format: cell-based, feline coronavirus; conditions: read-out: EC50 (50% inhibition of virus infection), FIPV Black TN406HP (serotype I), FCWF cells, 100 TCID50, 3 days, ± S.D.
Method in brief: as §3

PRRSV Lelystad virus = experiment: Immunoperoxidase; format: cell-based, porcine reproductive and respiratory syndrome virus; conditions: IPOX assay; for PRRSV Lelystad virus infection of PAMs reduced to: at 2 μM; for EC50: read-out: EC50 (50% inhibition of virus infection), PRRSV Lelystad virus, PAMs, MOI 1, 10 h post-infection, ± S.D.
Method in brief: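 Primary porcine alveolar macrophages were kept in EMEM with 10% FBS at 37 °C, 5% CO2. Virus at MOI 1 was preincubated 1 h at 37 °C with test compound, then added to cells for 1 h. Cells were washed with FBS-free medium and fixed in −20 °C methanol at 10 h post-infection. Peroxidase was blocked with azide/H2O2. Staining used anti-nucleocapsid MAb P3/27 with HRP anti-mouse. Infected cells were counted by light microscopy against mock-treated cells.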

FCWF cells = experiment: Cytotoxicity MTT assay, FCWF cells; format: cell-based, feline; conditions: read-out: CC50 (50% cytotoxicity), FCWF; MTT assay, 3 days; ± S.D.
Method in brief: as §2

Vero cells = experiment: Cytotoxicity MTT assay, Vero cells; format: cell-based, simian; conditions: read-out: CC50 (50% cytotoxicity), Vero; MTT assay, 3 days; ± S.D.
Method in brief: as §2

retroviruses = conditions: read-out: EC50 against retroviruses; earlier studies; ref Balzarini et al., 1992; cited from earlier work
TGEV Purdue = experiment: Colorimetric MTT antiviral assay, TGEV Purdue; format: cell-based, transmissible gastroenteritis virus; conditions: read-out: EC50 (50% inhibition of virus infection), TGEV Purdue, ST cells, 100 TCID50, 3 days, ± S.D.
Method in brief: as §3

[14] = IPOX assay, FCWF cells, MOI 0.5, 6 h post-infection, ± S.D.
[15] = IPOX assay, LR7 cells, MOI 0.5, 6 h post-infection, ± S.D.
[16] = MTT assay, Ederm cells, 100 TCID50, 3 days, ± S.D.
[17] = MTT assay, Vero cells, 100 TCID50, 3 days, ± S.D.
[18] = IPOX assay, FCWF cells, MOI 0.5, 16 h post-infection, ± S.D.

| Molecule | CC50 (ST cells) [nM] | CC50 [9] [nM] | EC50 [1, 14] [nM] | CC50 (LR7 cells) [nM] | CC50 [10] [nM] | EC50 [11] [nM] | EC50 [12] [nM] | EC50 (MHV-EFLM; [15]) [nM] | EC50 (Equine arteritis virus; [16]) [nM] | EC50 (IBV Beaudette; [17]) [nM] | EC50 [13] [nM] | PRRSV Lelystad virus infection of PAMs reduced to (PRRSV Lelystad virus) [%] | EC50 (PRRSV Lelystad virus) [nM] | CC50 (FCWF cells) [nM] | EC50 [6, 18] [nM] | EC50 (Berne virus torovirus; [16]) [nM] | EC50 [7, 14] [nM] | CC50 (Vero cells) [nM] | EC50 (TGEV Purdue) [nM] | further results |
| --- | --- | --- | --- | --- | --- | --- | --- | --- | --- | --- | --- | --- | --- | --- | --- | --- | --- | --- | --- | --- |
| CN[C@@H]1[C@H](O[C@@H]2OC[C@@H](O)[C@H](O)[C@H]2O)[C@@H](O)[C@H](O[C@H]2c3cc(C)c(C(=O)N[C@H](C)C(=O)O)c(O)c3-c3c(cc4c(c3O)C(=O)c3cc(OC)cc(O)c3C4=O)[C@@H]2O)O[C@@H]1C [PRM-A, pradimicin-A, reference compound] | 121000 ± 27600 | 18100 ± 6400 | – | – | – | – | – | – | – | – | – | – | – | – | – | – | – | – | – | EC50 ([1]; Alphacoronavirus 1, 6 h): > 120000 nM; CC50 at 3 days [2]: > 120000 nM; CC50 at 3 days [3]: > 120000 nM; solubility [4]: 120 µM (≈ 101 µg/mL); EC50 (MHV-EFLM; Murine coronavirus, LR7, 6 h): 10700 ± 5800 nM; EC50 (Equine arteritis virus; Equine arteritis virus, 72 h): > 120000 nM; EC50 (IBV Beaudette; Avian coronavirus, Vero, 72 h): 2900 ± 2000 nM; CC50 at 3 days [5]: > 120000 nM; EC50 ([6]; Alphacoronavirus 1, 16 h): 7800 ± 2000 nM; EC50 (Berne virus torovirus; Equine torovirus, 72 h): 31000 ± 24000 nM; EC50 ([7]; Alphacoronavirus 1, 6 h): > 120000 nM; CC50 at 3 days [8]: 120000 ± 32400 nM |
| Hippeastrum hybrid agglutinin [HHA] | > 2000 | > 2000 | 30 ± 20 | > 2000 | 1900 ± 300 | 110 ± 30 | 100 ± 2 | 70 ± 20 | 130 ± 40 | 0.2 ± 0.2 | 7 ± 3 | 40 | > 2000 | > 2000 | 4 ± 2 | 70 ± 70 | 60 ± 20 | > 2000 | – | – |
| Cymbidium sp. agglutinin [CA] | – | – | – | > 4000 | – | – | 290 ± 110 | – | – | – | 130 ± 2 | – | – | 3300 ± 800 | – | – | – | – | – | EC50 (retroviruses): 3 nM |
| Galanthus nivalis agglutinin [GNA] | > 2000 | > 2000 | 70 ± 40 | > 2000 | > 2000 | 430 ± 300 | 130 ± 2 | 40 ± 20 | 180 ± 70 | 0.2 ± 0.2 | 8 ± 5 | 40 | > 2000 | > 2000 | 12 ± 6 | 120 ± 90 | 200 ± 60 | > 2000 | 4 ± 0.8 | – |
| B1 | – | – | – | > 2000 | – | – | – | – | – | – | – | – | – | 1400 ± 500 | – | – | – | – | – | – |
| B2 | 6100 ± 1000 | > 12000 | 140 ± 50 | 9900 ± 4800 | 9500 ± 3100 | 110 ± 30 | 240 ± 140 | 530 ± 20 | 390 ± 10 | 50 ± 50 | 23 ± 12 | – | 4800 ± 3200 | 2200 ± 300 | 20 ± 10 | 250 ± 200 | 170 ± 100 | 3400 ± 1300 | 80 ± 70 | – |
